According to ChEMBL document CHEMBL6153131, “Rational Design and Optimization of a Potent IDO1 Proteolysis Targeting Chimera (PROTAC)” (J Med Chem, 2025):
Calls of active or inactive are those of the source. The rule behind the calls is not given here.

Assays:
[1] = target: T1, Protein cereblon/Indoleamine 2,3-dioxygenase 1 (Homo sapiens, UniProt P14902+Q96SW2); assay: PROTAC activity at CRBN/IDO1 in human U87 cells assessed as induction of IDO1 degradation by measuring remaining activity at 0.003 uM incubated for 24 hrs by Western blotting analysis (reference value: 100%); type: cell-based
[2] = target: T1, Protein cereblon/Indoleamine 2,3-dioxygenase 1; assay: PROTAC activity at CRBN/IDO1 in human U87 cells assessed as induction of IDO1 degradation by measuring remaining activity at 0.03 uM pretreated with IFN-gamma for 24 hrs followed by compound addition and measured after 24 hrs by Western blotting analysis (reference value: 100%); type: cell-based
How it was run: (§1)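 U87 cells given an extended dose range of PROTAC for 24 h, then Western blot for IDO1. IFNγ-induced IDO1 levels normalised to untreated samples. n = 3 independent experiments; mean ± SEM.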

[3] = target: T1, Protein cereblon/Indoleamine 2,3-dioxygenase 1; assay: PROTAC activity at CRBN/IDO1 in human U87 cells assessed as induction of IDO1 degradation by measuring remaining activity at 0.3 uM pretreated with IFN-gamma for 24 hrs followed by compound addition and measured after 24 hrs by Western blotting analysis (reference value: 100%); type: cell-based; how it was run: as §1
[4] = target: T1, Protein cereblon/Indoleamine 2,3-dioxygenase 1; assay: PROTAC activity at CRBN/IDO1 in human U87 cells assessed as induction of IDO1 degradation by measuring remaining activity at 1 uM pretreated with IFN-gamma for 24 hrs followed by compound addition and measured after 24 hrs by Western blotting analysis (reference value: 100%); type: cell-based; how it was run: as §1
[5] = target: T1, Protein cereblon/Indoleamine 2,3-dioxygenase 1; assay: PROTAC activity at CRBN/IDO1 in human GBM43 cell assessed as induction of IDO1 degradation at 0.003 uM pretreated with IFN-gamma for 24 hrs followed by compound addition and measured after 24 hrs by Western blotting analysis (reference value: 100%); type: cell-based
How it was run: (§2)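 GBM43 patient-derived cells given an extended dose range of PROTAC for 24 h. Protein analysed by Western blot for IDO1, and IFNγ-induced IDO1 normalised to untreated samples. n = 3 independent experiments; data as mean ± SEM.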

[6] = target: T1, Protein cereblon/Indoleamine 2,3-dioxygenase 1; assay: PROTAC activity at CRBN/IDO1 in human GBM43 cell assessed as induction of IDO1 degradation at 0.1 uM pretreated with IFN-gamma for 24 hrs followed by compound addition and measured after 24 hrs by Western blotting analysis (reference value: 100%); type: cell-based; how it was run: as §2
[7] = target: T1, Protein cereblon/Indoleamine 2,3-dioxygenase 1; assay: PROTAC activity at CRBN/IDO1 in human U87 cells assessed as induction of IDO1 degradation at 50 to 100 nM pretreated with IFN-gamma for 24 hrs followed by compound addition and measured upto 72 hrs by Western blotting analysis; type: cell-based; conditions: dose 50-100 nM
How it was run: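 U87 cells under single continuous PROTAC treatment (50 and 100 nM), sampled at multiple time points up to 72 h. IDO1 assessed by Western blot.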

[8] = target: T1, Protein cereblon/Indoleamine 2,3-dioxygenase 1; assay: PROTAC activity at CRBN/IDO1 in human U87 cells assessed as induction of IDO1 degradation at 50 to 100 nM pretreated with compound for 24 hrs followed by compound washout and measured upto 48 hrs by Western blotting analysis; type: cell-based; conditions: dose 50-100 nM
How it was run: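 U87 cells given a 24 h PROTAC pulse, then cultured without compound for up to 48 h after washout. IDO1 assessed by Western blot.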

[9] = target: T1, Protein cereblon/Indoleamine 2,3-dioxygenase 1; assay: PROTAC activity at CRBN/IDO1 in human U87 cells assessed as induction of IDO1 degradation at 100 nM at 1 uM pretreated with IFN-gamma for 24 hrs followed by compound addition and measured after 24 hrs in presence of MG132 by Western blotting analysis; type: cell-based
KNS-42 = assay: Inhibition of kynurenine production in human KNS-42 cells pretreated with IFN-gamma for 24 hrs followed by compound addition and measured after 24 hrs by Ehrlich's reagent based analysis; type: functional, cell-based; conditions: dose 50-100 nM
[10] = Cmax in female C57BL/6J mouse brain at 50 mg/kg, ip by LC-MS/MS analysis; type: ADME, organism-based
[11] = AUC (0 to infinity) in female C57BL/6J mouse brain at 50 mg/kg, ip by LC-MS/MS analysis; type: ADME, organism-based

T1 sequence (P14902 whole entry, looked up): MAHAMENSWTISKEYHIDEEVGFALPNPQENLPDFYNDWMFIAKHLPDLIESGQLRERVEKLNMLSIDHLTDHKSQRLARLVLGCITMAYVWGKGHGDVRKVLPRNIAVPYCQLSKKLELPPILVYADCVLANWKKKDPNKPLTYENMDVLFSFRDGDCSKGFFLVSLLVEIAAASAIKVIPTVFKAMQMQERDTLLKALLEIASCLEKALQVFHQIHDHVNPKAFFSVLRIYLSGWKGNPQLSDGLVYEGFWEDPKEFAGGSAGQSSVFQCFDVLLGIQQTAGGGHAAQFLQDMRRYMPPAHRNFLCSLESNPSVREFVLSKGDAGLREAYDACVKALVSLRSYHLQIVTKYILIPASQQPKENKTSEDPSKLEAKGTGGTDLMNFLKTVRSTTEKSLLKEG
T1 sequence (Q96SW2 whole entry, looked up): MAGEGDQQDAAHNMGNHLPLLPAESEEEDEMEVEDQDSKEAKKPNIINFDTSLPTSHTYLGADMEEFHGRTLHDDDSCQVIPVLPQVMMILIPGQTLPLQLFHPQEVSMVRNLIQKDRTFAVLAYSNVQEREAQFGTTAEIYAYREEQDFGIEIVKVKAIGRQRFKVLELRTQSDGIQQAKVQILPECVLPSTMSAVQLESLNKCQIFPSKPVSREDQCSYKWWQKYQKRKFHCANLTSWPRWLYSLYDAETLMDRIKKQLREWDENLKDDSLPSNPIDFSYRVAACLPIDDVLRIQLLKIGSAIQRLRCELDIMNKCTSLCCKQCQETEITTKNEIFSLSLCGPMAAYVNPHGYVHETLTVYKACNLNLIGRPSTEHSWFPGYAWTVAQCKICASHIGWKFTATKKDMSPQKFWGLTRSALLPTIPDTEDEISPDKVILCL

For `C[C@@H](C(=O)Nc1cccc(OC2CCN(C(=O)CN3CCC(N4CCN(c5ccc6c(c5)C(=O)N(C5CCC(=O)NC5=O)C6=O)CC4)CC3)CC2)c1)[C@H]1CC[C@@H](c2ccnc3ccc(F)cc32)CC1` (some centres not stated), which Activity [1] is on record?
Its Activity is 71%.

And the Activity [2]?
The Activity was 27%.

And the Activity [3]?
The Activity was 20%.

And the Activity [4]?
The Activity was 35%.

And the Activity [5]?
Its Activity is 75%.

What about the Activity [6] of the same compound?
The Activity was 13%.

What about the Activity [7] of the same compound?
Its Activity is “Active”.

And the Activity [8]?
Its Activity is “Active”.

And the Activity [9]?
Its Activity is “inactive”.

And the inhibition (KNS-42)?
Its inhibition is “Dose-dependent-effect”.

What about the Cmax [10] of the same compound?
The Cmax was 100 nM.

And the AUC(0-inf) [11]?
Its AUC(0-inf) is 1 µM·h.
